Assay outcomes from PubChem BioAssay.
Only some compounds are listed: those with a hit (about 1.5% of all), similar ones and a draw of the others.
CXCR6 inh – blocks human CXCR6 beta-arrestin recruitment | CHO-K1 PathHunter CXCR6 beta-arrestin, luminescence | inhibition, % at 20 µM | 360,000 compounds, 0.36% hits | AID 602244; in the data active = inhibition above about 34%, passing the limit was not always enough;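 also: antagonist mode with CXCL16 agonist at 10 nM final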
CCR6 antagonist – CCR6 (human) receptor antagonism; CHO-K1 CCR6 PathHunter beta-arrestin, luminescence, CCL20-stimulated; inhibition, % at 20 µM; 340,000 compounds, 0.49% hits;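 active = compounds whose inhibition of the agonist-driven luminescence signal at 20 µM reaches about 50%, limit read from the data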;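 also: cells stimulated with CCL20 at 14 nM final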
APJ agonist – APJ receptor agonism; AID 2520; activation, % at 20 µM; CHO-K1 APJ PathHunter beta-arrestin, luminescence; 0% DMSO wells, 100% apelin; P35414; 330,000 compounds, 0.11% hits;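 active = activation more than six SD over the plate average, tested at 20 µM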
Target sequence (P35414 whole entry, looked up): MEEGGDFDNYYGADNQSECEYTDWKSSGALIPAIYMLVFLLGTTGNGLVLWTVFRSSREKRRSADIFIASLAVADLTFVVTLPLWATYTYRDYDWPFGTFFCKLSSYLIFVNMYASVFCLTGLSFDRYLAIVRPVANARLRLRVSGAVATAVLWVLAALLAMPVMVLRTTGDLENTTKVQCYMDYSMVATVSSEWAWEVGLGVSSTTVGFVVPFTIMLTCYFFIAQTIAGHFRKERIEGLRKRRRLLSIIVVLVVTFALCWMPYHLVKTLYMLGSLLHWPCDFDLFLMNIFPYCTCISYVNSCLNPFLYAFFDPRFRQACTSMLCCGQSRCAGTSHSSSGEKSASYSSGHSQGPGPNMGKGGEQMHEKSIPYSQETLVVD
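Assay system: CHO-K1 APJ beta-arrestin complementation cell line / Compound: single test compound dose, 20 µM final, 1% DMSO / Times: overnight seeding, 90 min compound at 25 °C, 1 h detection / Technique: beta-gal luminescence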
NTR1 ag – agonists of human neurotensin receptor NTR1; 330,000 compounds, 0.17% hits; AID 493036; NTR1-U2OS beta-arrestin-GFP spot imaging, agonist mode; activation, % at 20 µM; P30989;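 active = activation at or above 40% of the spot to cytoplasm intensity ratio, with at least 20 cells analyzed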
APJ antag – blocks the human apelin receptor APJ. P35414. CHO-K1 APJ beta-arrestin complementation, luminescence. inhibition, % at 20 µM. 330,000 compounds, 0.32% hits. AID 2521;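 active = inhibition above about 40% at 20 µM, limit read from the data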;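 also: cells challenged with 10 nM apelin-13 agonist together with compound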
HTR2A ag – agonists of mouse serotonin 5-HT2A receptor (HTR2A); CHO-K1 mHTR2A beta-arrestin complementation, luminescence; percent of 30 µM serotonin response; P35363; 360,000 compounds, 0.66% hits; activation, % at 7.6 µM;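 active = activation above a run cutoff, the mean activation of all tested compounds plus 3 SD, cut at about 14% in these data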
NTR1 ag conf – NTR1 (human) agonism, confirmed; shares compounds with NTR1 ag; NTR1-U2OS beta-arrestin-GFP translocation imaging; activation, % at 20 µM; 480 compounds, 38% hits;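 active = mean activation at 20 µM of at least 40%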
CXCR6 antag conf – CXCR6 antagonism confirmation, single concentration. shares compounds with CXCR6 inh. CHO-K1 CXCR6 PathHunter beta-arrestin, luminescence. inhibition, % at 20 µM. 700 compounds, 65% hits. AID 602409;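 active = mean inhibition over four retests above 40%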;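 also: receptor stimulated with 10 nM CXCL16 agonist; beta-galactosidase fragment complementation upon beta-arrestin recruitment to receptor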
OPRM1 ag – OPRM1 agonism in mouse HTR2A counterscreen | shares compounds with HTR2A ag | U2OS OPRM1 beta-arrestin PathHunter, luminescence; DMSO 0%, DAMGO 9.3 µM 100% | activation, % at 9.3 µM | 2,300 compounds, 5.3% hits | AID 624380;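 active = mean activation above the mean of DMSO-only wells plus 3 SD, cut at about 0.5% in these data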
m5-HT2A ag conf – mouse HTR2A agonism confirmed. CHO-K1 PathHunter beta-arrestin recruitment, luminescence; DMSO 0%, 30 µM serotonin 100%. AID 624381. activation, % at 7.6 µM. 2,300 compounds, 19% hits. shares compounds with HTR2A ag;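 active = mean activation across triplicates above the hit threshold derived in the original primary screen, cut at about 15% in these data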
Each line names hits and unclear results; the compound was inactive in the other large screens (follow-up assays come after a bar, where shown).

OC(CNCCc1ccc(C(F)(F)F)cc1)COc1cccc2ccccc12 (centres undefined)	none
COc1cc(C(=O)N/N=C/c2ccc(OC(=O)c3cccc(C)c3)cc2)ccc1O	NTR1 ag 52 | NTR1 ag conf inactive
COc1ccc(C(CNC(=O)CCNS(=O)(=O)c2ccccc2C(F)(F)F)N2CCOCC2)cc1 (centres undefined)	none (no result: APJ agonist, NTR1 ag, APJ antag)
c1ccc(-c2nnc3ccc(N4CCCC4)nn23)cc1	none
CC(=O)n1cc(C(C[N+](=O)[O-])SCCN)c2ccccc21 (centres undefined)	CCR6 antagonist 60, NTR1 ag 47 | NTR1 ag conf 76
CC(C)S(=O)(=O)c1csc(NC(=O)Nc2cc(Cl)ccc2Cl)c1Cl	NTR1 ag 42 | NTR1 ag conf inactive
CCOC(=O)C1=C(CS(=O)(=O)c2ccc(C)cc2)NC(=O)NC1c1cc(OC)c(OC)c(OC)c1 (centres undefined)	NTR1 ag 48 | NTR1 ag conf inactive
CC(C(=O)N1CCc2ccccc21)n1cnc2c1c(=O)n(C)c(=O)n2C (centres undefined)	none
COc1cccc(Sc2nc(-c3ccccc3)ncc2S(C)(=O)=O)c1	none
COc1ccc(CN2C(=O)C(Cc3ccccc3)Nc3ncnc(N4CCCCC4)c32)cc1 (centres undefined)	none
Cc1ccc(NC(=O)c2ccc(Nc3c([N+](=O)[O-])cc([N+](=O)[O-])cc3[N+](=O)[O-])cc2)cc1	CXCR6 inh 43, CCR6 antagonist 71, NTR1 ag 46 | NTR1 ag conf inactive | CXCR6 antag conf 56
COc1ccc(CNCC(O)COc2ccc(C(C)(C)c3ccccc3)cc2)cc1 (centres undefined)	NTR1 ag 50 | NTR1 ag conf inactive
COc1ccc([C@H]2Oc3cc(O)cc(O)c3C(=O)C2[C@@H]2C(=O)c3c(O)cc(O)cc3O[C@@H]2c2ccc(OC)cc2)cc1 (some centres undefined)	NTR1 ag 50 (no result: CXCR6 inh, HTR2A ag) | NTR1 ag conf inactive
CNC(=O)c1cc(Oc2ccc(NC(=O)Nc3ccc(Cl)c(C(F)(F)F)c3)cc2)ccn1	NTR1 ag 43 | NTR1 ag conf 48
CC(C)(C)OC(=O)NCCCC[C@@H](C(=O)N1CCN(C(=O)OC(C)(C)C)CC1)n1cc(CCC(=O)O)nn1	none
COc1ccc(C2CC(c3ccccc3)=NN2c2ccc(C(N)=O)cc2)cc1 (centres undefined)	NTR1 ag 41 | NTR1 ag conf inactive
CC(=O)NC(C)(c1ccccc1)c1nc(-c2cccc3cccnc23)cs1 (centres undefined)	none (no result: CCR6 antagonist, APJ agonist, NTR1 ag, APJ antag)
Fc1ccc(Oc2nc(-c3ccccc3)nnc2C(F)(F)F)cc1	none
COc1cc(/C=C2\C(=O)ON=C2c2ccc(Cl)cc2)ccc1O	NTR1 ag 49 (no result: CXCR6 inh, HTR2A ag) | NTR1 ag conf 81
Cc1noc(C)c1COc1ccccc1C(=O)N(C)CC(=O)Nc1ccc(F)cc1	none
COc1ccc(NS(=O)(=O)c2cccc(C(=O)OCC(=O)N3CCN(c4ccc(OC)cc4)CC3)c2)cc1	none
O=S(=O)(NC(=S)c1ccccc1)c1ccc(F)cc1	CXCR6 inh 76 | CXCR6 antag conf inactive
COc1ccccc1CNCC(=O)Nc1ccc(C#N)cc1	none
COc1ccc(/C=C2/SC(=S)N(Cc3ccccc3)C2=O)cc1O	NTR1 ag 44 | NTR1 ag conf inactive
Oc1ccc(C2=NN(c3ccccc3)C(c3ccc(F)cc3)C2)cc1 (centres undefined)	NTR1 ag 61 | NTR1 ag conf inactive
O=C(C[n+]1cc(-c2ccc(F)cc2)n2c1CCC2)Nc1nc(-c2ccc(F)cc2)cs1	none
CCOC(=O)c1ccc(NC(=O)c2ccc(C)c(S(=O)(=O)N3CCOCC3)c2)cc1	NTR1 ag 52.2 | NTR1 ag conf 69.8
Oc1ccccc1-n1c(-c2ccccc2)ccc1-c1ccccc1	NTR1 ag 50.9 | NTR1 ag conf inactive
O=C1c2[nH]nc(-c3ccccc3O)c2C(c2cccc(Cl)c2)N1Cc1ccco1 (centres undefined)	NTR1 ag 46, HTR2A ag 15 | NTR1 ag conf inactive
C[C@H](CO)N1C[C@H](C)[C@H](CN(C)S(=O)(=O)c2cccc(F)c2)Oc2ncc(-c3cccc(C(=O)N(C)C)c3)cc2C1=O	none (no result: CCR6 antagonist, APJ agonist, NTR1 ag, APJ antag)
COc1ccc(C(=O)/C=C2/C(=O)Nc3ccccc32)c(OC)c1	NTR1 ag 52 | NTR1 ag conf 49
CCOC(=O)c1cc(-c2ccc(/C=C3/C(=O)N(c4ccc(C(=O)O)cc4)N=C3C)o2)ccc1Cl	NTR1 ag 56.4 | NTR1 ag conf 46.7
COc1cc(/C=N/O)ccc1Oc1cnccn1	none
CCCCC(=O)Nc1ccccc1CC	none
CN1CCN(c2ccc(Cl)cc2NC(=O)c2cc(=O)[nH]c3ccccc23)CC1	none
CCN(CC(=O)Nc1ccc(C(=O)OC)cc1)C1CCCCC1	none
COc1ccc(Cl)cc1Nc1nc2ccc(C)cc2n2cnnc12	NTR1 ag 46 | NTR1 ag conf inactive
COc1cccc(-c2nc(NC(C)C)c3ccccc3n2)c1O	NTR1 ag 64, HTR2A ag 46 | NTR1 ag conf inactive | OPRM1 ag inactive | m5-HT2A ag conf 48
C[C@@H]1CC=C[C@@H]2[C@H]1C(=O)N(Cc1ccccc1)[C@H]2c1ccccc1Br	CXCR6 inh 35 (no result: APJ agonist, APJ antag) | CXCR6 antag conf inactive
FC(F)(F)c1cccc(N2CCN(c3ccc4nnc(-c5ccccc5)n4n3)CC2)c1	NTR1 ag 58 | NTR1 ag conf inactive
Cc1cc(C)n(-c2nc(NC(C)(C)C)nc(NC(C)(C)C)n2)n1	none
O=C(CN(C(=O)c1ccc(Cl)cc1)N1C(=O)C2CCCCC2C1=O)c1ccc(Cl)cc1 (centres undefined)	NTR1 ag 52 | NTR1 ag conf 47
O=C(COc1ccc(Cl)cc1)N/N=C/c1cccc2cccnc12	CXCR6 inh 44 (no result: CCR6 antagonist) | CXCR6 antag conf 56
Cc1ccccc1C(=O)N1CCc2cc(-c3csc(NC(=O)CN4CCCC4)n3)ccc21	NTR1 ag 54.2 | NTR1 ag conf inactive
O=C(Nc1ccc(CN2CCOCC2)cc1)c1ccc(Cl)cc1	none
CN(C)C(=O)c1ccc(NC(=O)c2ccc(-c3ccc(Cl)cc3)o2)cc1	none
Cc1ccc(C)c(NC(=S)N(Cc2ccc(Cl)cc2)Cc2ccc(C(=O)O)cc2)c1	none
Cc1cc(C)n(-c2nc(Nc3ccccc3C)nc(-n3nc(C)cc3C)n2)n1	NTR1 ag 48 (no result: CXCR6 inh, CCR6 antagonist, HTR2A ag) | NTR1 ag conf 71
